Reference: ChEMBL document CHEMBL2150892, “Neuroprotective Tri- and Tetracyclic BChE Inhibitors Releasing Reversible Inhibitors upon Carbamate Transfer” (ACS Med Chem Lett, 2012)
Active and inactive are the calls of the source. The calls are words filed in the database; no cut-off is given here.

Legend:
Cholinesterase [1] = molecular target: T1, Cholinesterase (Equus caballus, UniProt P81908); test: Inhibition of equine serum BChE using acetylthiocholine as substrate after 2 mins
In short: (§1)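 Enzyme sources were electric eel AChE and equine serum BChE. Values are means of at least three independent determinations.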

[2] = Selectivity ratio of IC50 for Electric eel AChE to IC50 for equine serum BChE
In short: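 Selectivity ratio calculated as IC50(AChE)/IC50(BChE). AChE was from electric eel and BChE from equine serum. Each IC50 is a mean of at least three independent determinations.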

[3] = Antioxidant activity assessed as trolox equivalents of peroxyl radical scavenging activity by ORAC assay; assay type: functional
In short: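 ORAC assay: measures how well each compound protects fluorescein from destruction by peroxyl radicals. Capacity is expressed as trolox equivalents, with trolox as the reference.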

HT-22 [4] = test: Neuroprotective activity against glutamate-induced oxidative stress in mouse HT22 cells assessed as reduction of intracellular ROS formation at 10 uM after 24 hrs by MTT assay; assay type: functional, cell-based
In short: (§2)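 Murine hippocampal HT-22 cells, which lack ionotropic glutamate receptors, were challenged with extracellular glutamate to cause oxidative (oxytotic) cell death. Compounds were tested at 10 μM and 5 μM against this glutamate-induced toxicity.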

HT-22 [5] = test: Neuroprotective activity against glutamate-induced oxidative stress in mouse HT22 cells assessed as reduction of intracellular ROS formation at 5 uM after 24 hrs by MTT assay; assay type: functional, cell-based; in short: as §2
Acetylcholinesterase [6] = molecular target: T2, Acetylcholinesterase (Electrophorus electricus, UniProt O42275); test: Inhibition of Electric eel AChE using acetylthiocholine as substrate after 2 mins; in short: as §1
T2 sequence (O42275 whole entry): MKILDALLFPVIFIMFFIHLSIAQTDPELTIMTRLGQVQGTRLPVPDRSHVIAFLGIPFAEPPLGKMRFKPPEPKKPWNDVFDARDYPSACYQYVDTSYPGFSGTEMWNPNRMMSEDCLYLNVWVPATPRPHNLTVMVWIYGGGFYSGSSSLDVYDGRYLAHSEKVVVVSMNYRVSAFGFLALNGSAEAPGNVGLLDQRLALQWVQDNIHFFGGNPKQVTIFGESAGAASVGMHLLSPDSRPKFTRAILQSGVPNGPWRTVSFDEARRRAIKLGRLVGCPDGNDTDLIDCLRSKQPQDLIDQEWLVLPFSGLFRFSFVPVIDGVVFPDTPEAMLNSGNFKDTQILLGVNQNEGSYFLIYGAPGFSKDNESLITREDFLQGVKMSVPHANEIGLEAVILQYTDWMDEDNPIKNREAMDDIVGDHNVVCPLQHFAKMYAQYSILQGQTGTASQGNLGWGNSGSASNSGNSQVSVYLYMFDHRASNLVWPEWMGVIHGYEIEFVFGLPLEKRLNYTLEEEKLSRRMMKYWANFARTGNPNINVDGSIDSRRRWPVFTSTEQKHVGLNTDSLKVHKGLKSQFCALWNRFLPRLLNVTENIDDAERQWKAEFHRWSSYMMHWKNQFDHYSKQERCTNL

Cholinesterase [7] = molecular target: T1, Cholinesterase; test: Time dependent inhibition of equine serum BChE assessed as stability constants of inhibitor-enzyme complex using acetylthiocholine as substrate after 60 mins
[8] = molecular target: Acetylcholinesterase (Electrophorus electricus) (UniProt O42275); test: Inhibition of Electric eel AChE using acetylthiocholine as substrate at 100 uM after 2 mins
Sequence of Acetylcholinesterase (Electrophorus electricus) (O42275 24-633 limits assumed): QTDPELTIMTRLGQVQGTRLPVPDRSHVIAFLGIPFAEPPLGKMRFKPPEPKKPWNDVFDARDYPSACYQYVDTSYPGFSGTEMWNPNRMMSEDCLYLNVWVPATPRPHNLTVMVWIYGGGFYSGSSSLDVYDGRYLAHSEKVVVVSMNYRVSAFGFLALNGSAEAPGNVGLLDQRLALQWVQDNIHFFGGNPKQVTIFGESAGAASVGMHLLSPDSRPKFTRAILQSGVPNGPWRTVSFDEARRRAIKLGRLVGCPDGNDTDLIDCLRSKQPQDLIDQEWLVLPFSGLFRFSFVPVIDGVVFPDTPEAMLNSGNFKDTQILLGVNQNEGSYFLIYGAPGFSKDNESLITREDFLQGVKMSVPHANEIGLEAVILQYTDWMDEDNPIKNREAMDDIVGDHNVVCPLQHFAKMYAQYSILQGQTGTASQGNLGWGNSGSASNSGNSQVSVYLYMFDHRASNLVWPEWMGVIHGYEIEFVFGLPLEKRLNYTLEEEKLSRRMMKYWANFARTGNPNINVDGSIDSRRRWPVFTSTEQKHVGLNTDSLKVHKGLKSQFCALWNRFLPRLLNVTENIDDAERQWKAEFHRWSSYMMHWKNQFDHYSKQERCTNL
In short: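 Enzyme sources were electric eel AChE and equine serum BChE. Values are means of at least three independent determinations. Single-point entries are % inhibition at 100 μM.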

[9] = molecular target: Acetylcholinesterase (Electrophorus electricus) (UniProt O42275); test: Time dependent inhibition of Electric eel AChE assessed as stability constants of inhibitor-enzyme complex using acetylthiocholine as substrate at 10 to 50 nM after 60 mins
Acetylcholinesterase [10] = molecular target: T2, Acetylcholinesterase; test: Time dependent inhibition of Electric eel AChE assessed as stability constants of inhibitor-enzyme complex using acetylthiocholine as substrate after 60 mins

T1 sequence (P81908 whole entry): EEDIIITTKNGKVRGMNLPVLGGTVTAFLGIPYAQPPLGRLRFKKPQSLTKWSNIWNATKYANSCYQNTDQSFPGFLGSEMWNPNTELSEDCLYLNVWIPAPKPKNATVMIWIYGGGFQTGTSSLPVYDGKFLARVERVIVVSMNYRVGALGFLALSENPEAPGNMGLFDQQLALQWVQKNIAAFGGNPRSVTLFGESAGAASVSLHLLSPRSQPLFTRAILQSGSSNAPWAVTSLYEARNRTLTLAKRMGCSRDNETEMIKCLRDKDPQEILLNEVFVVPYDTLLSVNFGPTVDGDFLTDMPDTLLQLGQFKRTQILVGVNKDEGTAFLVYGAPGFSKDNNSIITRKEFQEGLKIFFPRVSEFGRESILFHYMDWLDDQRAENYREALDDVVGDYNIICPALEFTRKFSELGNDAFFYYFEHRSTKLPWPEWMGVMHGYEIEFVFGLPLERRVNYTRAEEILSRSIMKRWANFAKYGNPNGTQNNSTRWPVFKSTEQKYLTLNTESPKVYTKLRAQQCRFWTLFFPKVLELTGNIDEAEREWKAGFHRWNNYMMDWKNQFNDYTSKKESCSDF

SMILES: Cc1ccccc1NC(=O)Oc1ccc2c(c1)CN1CCc3ccccc3C1N2C (configuration not stated)
- IC50 (Cholinesterase [1]; read-out: IC50): 0.144 µM
- Ratio IC50 [2]: > 1350

SMILES: CCCCCCCNC(=O)Oc1ccc2c(c1)CN1CCCc3ccccc3C1N2C (configuration not stated)
- Ratio [3]: 0.86
- Activity (HT-22 [4]): Active
- IC50 (Cholinesterase [1]; read-out: IC50): 0.046 µM
- Ratio IC50 [2]: > 4000

SMILES: COc1ccc2c(c1)CN1CCc3ccccc3C1N2C (configuration not stated)
- Ratio [3]: 0.51
- Activity (HT-22 [5]): inactive
- IC50 (Cholinesterase [1]; read-out: IC50): 55.6 µM
- Ratio IC50 [2]: 4.2
- IC50 (Acetylcholinesterase [6]; read-out: IC50): 232 µM

SMILES: CN1c2ccc(O)cc2CN2CCc3ccccc3C21 (configuration not stated)
- Ratio [3]: 2.87
- Activity (HT-22 [4]): Active
- Activity (HT-22 [5]): Active
- IC50 (Cholinesterase [1]; read-out: IC50): 44.3 µM
- Ratio IC50 [2]: 2.5
- IC50 (Acetylcholinesterase [6]; read-out: IC50): 110 µM

SMILES: CCCCCCCNC(=O)Oc1ccc2c(c1)CN1CCc3ccccc3C1N2C (configuration not stated)
- Ratio [3]: 0.3
- Ki (Cholinesterase [7]): 0.0127 µM
- inhibition [8]: inactive
- Activity (HT-22 [4]): Active
- IC50 (Cholinesterase [1]; read-out: IC50): 0.06 µM
- inhibition [9]: inactive
- Ratio IC50 [2]: > 15000

SMILES: CCCCCCCNC(=O)Oc1ccc2c(c1)CN1CCCC1N2C (configuration not stated)
- Ratio [3]: 1.03
- Activity (HT-22 [4]): Active
- Activity (HT-22 [5]): Active
- IC50 (Cholinesterase [1]; read-out: IC50): 1.95 µM
- Ratio IC50 [2]: 16.6
- IC50 (Acetylcholinesterase [6]; read-out: IC50): 32.3 µM

SMILES: CC(C)c1ccc(NC(=O)Oc2ccc3c(c2)CN2CCCC2N3C)cc1 (configuration not stated)
- IC50 (Cholinesterase [1]; read-out: IC50): 3 µM
- Ratio IC50 [2]: > 66.6

SMILES: CN1c2ccccc2CN2CCCC21 (configuration not stated)
- IC50 (Cholinesterase [1]; read-out: IC50): 38.9 µM
- Ratio IC50 [2]: 3.4
- IC50 (Acetylcholinesterase [6]; read-out: IC50): 131 µM

SMILES: CCN(C)C(=O)Oc1ccc2c(c1)CN1CCc3ccccc3C1N2C (configuration not stated)
- Ratio [3]: 0.65
- Ki (Cholinesterase [7]): 0.275 µM
- Ki (Acetylcholinesterase [10]): 1.12 µM
- Activity (HT-22 [4]): inactive
- IC50 (Cholinesterase [1]; read-out: IC50): 0.45 µM
- IC50 (Cholinesterase [1]; read-out: pIC50 (converted)): 24.5 µM
- Ratio IC50 [2]: 54.2
- IC50 (Acetylcholinesterase [6]; read-out: IC50): 24.4 µM
- IC50 (Acetylcholinesterase [6]; read-out: pIC50 (converted)): 234 µM

SMILES: CN1c2ccccc2CN2CCCc3ccccc3C21 (configuration not stated)
- IC50 (Cholinesterase [1]; read-out: IC50): 23.7 µM
- Ratio IC50 [2]: > 8.4

SMILES: CC(C)c1ccc(NC(=O)Oc2ccc3c(c2)CN2CCc4ccccc4C2N3C)cc1 (configuration not stated)
- IC50 (Cholinesterase [1]; read-out: IC50): 0.131 µM
- Ratio IC50 [2]: > 1500

SMILES: COc1cccc(NC(=O)Oc2ccc3c(c2)CN2CCc4ccccc4C2N3C)c1 (configuration not stated)
- IC50 (Cholinesterase [1]; read-out: IC50): 0.218 µM
- Ratio IC50 [2]: > 900

SMILES: CN1c2ccc(O)cc2CN2CCCC21 (configuration not stated)
- Ratio [3]: 3.43
- Activity (HT-22 [4]): Active
- Activity (HT-22 [5]): Active
- IC50 (Cholinesterase [1]; read-out: IC50): 41 µM
- Ratio IC50 [2]: 0.75
- IC50 (Acetylcholinesterase [6]; read-out: IC50): 30.6 µM
- IC50 (Acetylcholinesterase [6]; read-out: pIC50 (converted)): 30.2 µM

SMILES: CN1c2ccc(O)cc2CN2CCCc3ccccc3C21 (configuration not stated)
- Ratio [3]: 2.48
- Activity (HT-22 [4]): Active
- Activity (HT-22 [5]): Active
- IC50 (Cholinesterase [1]; read-out: IC50): 7.3 µM
- Ratio IC50 [2]: 5.2
- IC50 (Acetylcholinesterase [6]; read-out: IC50): 37.8 µM

SMILES: Cc1ccccc1NC(=O)Oc1ccc2c(c1)CN1CCCC1N2C (configuration not stated)
- IC50 (Cholinesterase [1]; read-out: IC50): 4.11 µM
- Ratio IC50 [2]: 16.1
- IC50 (Acetylcholinesterase [6]; read-out: IC50): 66.3 µM

SMILES: COc1ccc2c(c1)CN1CCCc3ccccc3C1N2C (configuration not stated)
- Ratio [3]: 1.2
- IC50 (Cholinesterase [1]; read-out: IC50): 29.7 µM
- Ratio IC50 [2]: > 6.7

SMILES: COc1cccc(NC(=O)Oc2ccc3c(c2)CN2CCCC2N3C)c1 (configuration not stated)
- IC50 (Cholinesterase [1]; read-out: IC50): 7.52 µM
- Ratio IC50 [2]: 5.3
- IC50 (Acetylcholinesterase [6]; read-out: IC50): 40.2 µM

SMILES: CN1c2ccccc2CN2CCc3ccccc3C21 (configuration not stated)
- Ratio [3]: 0.92
- Activity (HT-22 [4]): inactive
- IC50 (Cholinesterase [1]; read-out: IC50): 44 µM
- Ratio IC50 [2]: 3.3
- IC50 (Acetylcholinesterase [6]; read-out: IC50): 145 µM
